Measurements from different studies.
Each line is one published result; the experiments were not run side by side.
Target: Serine/threonine-protein kinase WNK2 (WNK2, Homo sapiens, UniProt Q9Y3S1)

SMILES | observed | technique | concentration | remaining binding [%]
CC1CCCN1c1nccc(-c2cnn3ncccc23)n1 (stereo not drawn) | binding | – | 1 µM | 100
O=C(NCC1CCOCC1)c1n[nH]cc1NC(=O)c1c(F)cccc1F | binding | competition with immobilised ligand | 1 µM | 81
c1cncc(-c2cccc(Nc3nccc(NC4CCCCC4)n3)c2)c1 | binding | competition with immobilised ligand | 10 µM | 100
Cc1cnc(Nc2ccc(C(=O)N3CCC(N4CCCC4)CC3)cc2)nc1-c1cc2ccccc2s1 | binding | competition with immobilised ligand | 1 µM | 69
COc1cnc(Nc2cccc(S(N)(=O)=O)c2)nc1N1CCN(c2ccccc2)CC1 | binding | competition with immobilised ligand | 1 µM | 35
C[C@@H](c1cccc(C#N)c1)n1cc(Cl)cc(C(N)=O)c1=N | cell-free assay | competition with immobilised ligand | 1 µM | 67
C=CC(=O)N1CCC(C(=O)NCC(=O)N2CCN(c3nc(-c4cnc(N)nc4C(F)F)nc(N4CCOCC4)n3)CC2)CC1 | binding | competition with immobilised ligand | 1 µM | 92
C[C@H]1CCN(c2nccc(-c3cnn4ncccc34)n2)C1 | binding | – | 1 µM | 98
Cc1nc(Cc2cccc(C(F)(F)F)c2)sc1-c1ccc(C(N)=O)nc1 | cell-free assay | competition with immobilised ligand | 1 µM | 100
N[C@@H]1CCN(c2nccc(-c3cnn4ncccc34)n2)C1 | binding | – | 1 µM | 95
CCC(=N\O)/C(C)=C/c1ccc(F)cc1 | cell-free assay | competition with immobilised ligand | 1 µM | 80
CN(C)c1nccc(-c2cnn3ncccc23)n1 | binding | – | 1 µM | 37
COc1ncc2cc3ccccc3nc2c1C#N | cell-free assay | competition with immobilised ligand | 5 µM | 100
c1cnn2ncc(-c3ccnc(N4CCC45COC5)n3)c2c1 | binding | – | 1 µM | 78
CNCc1ccccc1-c1csc([C@H](C)Nc2nc(C)nc3cc(OC)c(OC)cc23)c1 | cell-free assay | competition with immobilised ligand | 1 µM | 99
O=C(NCCCN1CCOCC1)c1ccc(Nc2ncc(Cl)c(-c3ccc(Cl)s3)n2)cc1 | binding | competition with immobilised ligand | 1 µM | 92
COc1cnc(Nc2cccc(S(N)(=O)=O)c2)nc1N1CCN(c2ccccc2)C(=O)C1 | binding | competition with immobilised ligand | 1 µM | 100
Cc1c(NC(=O)c2cc(C(N)=O)nc3cc(F)ccc23)c(C(F)(F)F)nn1Cc1ccc(C(C)(C)C)cc1 | cell-free assay | competition with immobilised ligand | 1 µM | 100
O=C(c1ccc(Nc2nccc(-c3cc4ccccc4s3)n2)cc1)N1CCC(N2CCCC2)CC1 | binding | competition with immobilised ligand | 1 µM | 87
COc1ccc2c(c1)O[C@@H](c1ccc(OC)c(OC)c1)C[C@H]2NC(=O)C1(c2ccc3c(c2)OC(F)(F)O3)CC1 | cell-free assay | competition with immobilised ligand | 1 µM | 84
Cc1cnn2ncc(-c3ccnc(N(C)C)n3)c2c1 | binding | – | 1 µM | 100
